Results gathered from unrelated publications.
Lines come from different studies, so protocols differ.
Sample: plasma
Route: oral

SMILES | system | conditions | Vd/F [L]
N#CN1C[C@H](n2nc(-c3ccc(Oc4ccc(Cl)cn4)cc3)c(C(N)=O)c2N)CCC12CC2 | human | 600 mg, fasted | 1060
C[C@@]1(c2cc(NC(=O)c3ccc(C#N)cn3)ccc2F)C=CSC(N)=N1 | human | 3 mg, single dose | 235
COc1ccc([C@@H]2CN(C(=O)[C@@H](O)CO)C[C@@]2(C)[C@@H](C)O)cc1OC1CN(c2ccc(C)cn2)C1 | human | 0.1 mg, single dose, healthy volunteers | 23.8
Cc1cc(Nc2cc(N3CCN(C)CC3)nc(/C=C/c3ccccc3)n2)n[nH]1 | human | 200 mg/m², patients | 2280
c1cnc2ccc(Nc3nc(NC4CC4)c4nc[nH]c4n3)cc2c1 | human | 400 mg/m², patients | 546
C=C(F)C(=O)N1CCN(c2nc(OC[C@@H]3CCCN3C)nc3c2CCN(c2cccc4cccc(Cl)c24)C3)C[C@@H]1CC#N | human | 600 mg, single dose, fasted | 527
COc1cc(C(=O)NC2CCN(C)CC2)c(F)cc1Nc1ncc(C(F)(F)F)c(Oc2cccc3c2C(=O)N(C)C3)n1 | human | 50 mg, single dose, patients | 581
CC(C)(Sc1ccncc1-c1ccc(C#N)c2ccccc12)C(=O)O | male human | 2 mg, single dose, fasted, healthy volunteers | 394
CCOc1cc([C@@H](CS(C)(=O)=O)N2C(=O)c3cccc(NC(C)=O)c3C2=O)ccc1OC | human | 30 mg, single dose, healthy volunteers | 141
CCOc1cc2ncc(C#N)c(Nc3ccc(OCc4ccccn4)c(Cl)c3)c2cc1NC(=O)/C=C/[C@H]1CCCN1C | human | 80 mg, single dose | 4110
CC(C)(C)OC[C@@H]1C(=O)NCCN1C(=O)C[C@H](N)Cc1cc(F)c(F)cc1F | male human | 5 mg, multiple doses, steady state | 1960
C[C@@H](c1ccc2nccn2c1)n1nnc2ncc(-c3cnn(C)c3)nc21 | human | 600 mg | 506
CO[C@H]1CC[C@H](N2C(=O)CNc3ncc(-c4ccc(C(C)(C)O)nc4)nc32)CC1 | human | 15 mg, patients | 192
